The test system of the assay is human washed platelets, PMA-induced P-selectin, flow cytometry. As to the kind of experiment: inhibitors of PMA-stimulated platelet P-selectin exposure, selectivity assay for platelet activation inhibitor project, cell-based, fluorescence, flow cytometry, platelets (AID 2509). The conditions noted are these: at 30 µM; active compounds read high. Put shortly:
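Material – platelets, PMA-induced surface P-selectin expression · Also added – 5 nM PMA · Doses – single compound dose of 30 µM · Incubation – 20 min compound, 15 min PMA, 20 min antibody · Technique – flow cytometry with PE-conjugated anti-P-selectin antibody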
In general terms: In flow cytometry, cells or beads pass a laser one at a time.

The source made the active and inactive calls.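 The calls were made as follows: active = compounds cutting phorbol ester driven platelet P-selectin display by over 50% in every run; inconclusive = over 50% in some runs but not others; inactive = 50% or less in every run.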

Experimental findings from PubChem BioAssay AID2509 (Broad Institute, 2010) are described below.

In general, inhibition refers to the change of the read-out against control, counted positive when it falls. `Cc1ccc(-n2c(N)c(C#N)c(-c3ccccc3)c(C#N)c2=O)cc1`: the inhibition is 5.5% (inactive).

On to `C/C(=N/NC(=O)C1CCCC1)c1ccc(NC(=O)C(F)(F)F)cc1`, for which the inhibition was 9.5% (inactive).
